From ChEMBL document CHEMBL2021796, “Synthesis and biological evaluation of a series of thieno-expanded tricyclic purine 2'-deoxy nucleoside analogues” (Bioorg Med Chem, 2012) come the findings set out here.

Usually EC50 stands for the concentration giving half of the maximal effect.

The test system of this assay is Vaccinia virus. As to the kind of experiment: Antiviral activity against Vaccinia virus infected in HEL cells assessed as inhibition of virus-induced cytopathogenicity. Type of assay: functional, organism-based. Conditions: Orthopoxvirus vaccinia. The gist of the method: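 Confluent HEL, Vero or HeLa monolayers were infected with 100 CCID50 of virus while exposed to fivefold serial dilutions of compound. Virus-induced cytopathicity was scored when it reached completion in untreated infected controls. The EC50 is the concentration that inhibits cytopathicity by 50%.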
For the molecule `Nc1nc2c(sc3ncn([C@H]4C[C@H](O)[C@@H](CO)O4)c32)c(=O)[nH]1`, the concentration for a half-maximal effect (EC50) is > 100 µM. For `Nc1ncnc2c1sc1ncn([C@H]3C[C@H](O)[C@@H](CO)O3)c12` the value was > 20 µM; for `NC(=O)c1ncn([C@@H]2O[C@H](CO)[C@@H](O)[C@H]2O)n1` [RIBAVIRIN], > 250 µM.
